From PubChem
Runt-CBFb FRET: blocks binding of human RUNX1 Runt domain to CBFb; AID 1496; 0.46% of 220,000 active; inhibition, % at 20 µM; Q01196+Q13951; Cerulean-Runt/Venus-CBFb FRET ratio 530/480, 1 h;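 active = inhibition over about 50% at 20 µM in the single-dose screen, limit read from the data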
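Buffer or medium: Tris pH 7.5 buffer with BSA. Assay system: Cerulean-labeled Runt domain protein. Amount: each fluorescent fusion protein 100 nM. Read-out basis: loss of energy transfer signal. Incubation: 1 h compound exposure, room temperature. Probe or stimulus: Venus-CBFb binding partner, 100 nM. Detection: FRET, excitation 422 nm, emission at 530 and 480 nm.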
p97 inhibitor: blocks human p97 ATPase activity; AID 1481; 0.42% of 220,000 active; inhibition, % at 8 µM; recombinant p97 ATPase, Kinase-Glo ATP luminescence, 3 h; P55072; in the data active = inhibition above about 15%
RanGTP-Impb inh: inhibitors of RanGTP-importin-beta interaction, primary screen, biochemical, FRET, CFP-Ran, YFP-importin-beta, homogeneous; cell-free CFP-Ran/YFP-importin-beta FRET ratio; inhibition, % (test concentration not listed); 1.1% of 300,000 active;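 active = more than half of the replicate wells show a fall in the fluorescence ratio signal beyond about 16%, limit read from the data, passing the limit was not always enough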
Tb hexokinase: T. brucei hexokinase 1 inhibition | recombinant TbHK1, G6PDH-coupled NADH A340 | inhibition, % at 10 µM | 0.11% of 220,000 active | AID 1430;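 active = inhibition of 50% or more in the single-dose primary screen; inactive = inhibition below 50%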
Runt-SMMHC FRET: Runt domain-CBFb-SMMHC interaction inhibition; Q01196+Q13951; Cerulean-Runt/Venus-CBFb-SMMHC FRET ratio 530/480, 1 h; inhibition, % at 20 µM; 0.74% of 220,000 active;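 active = mean inhibition across duplicate retests at 20 µM reaching about 50%, limit read from the data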;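 also: inhibitors lower the FRET ratio by blocking Runt binding to CBFb-SMMHC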
Hck-Nef inh: blocks Nef-activated human Hck kinase; AID 463187; 0.68% of 220,000 active; inhibition, % at 20 µM; Recombinant Hck-YEEI plus Nef, Z-Lyte FRET kinase assay; P08631;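 active = Hck-Nef kinase inhibition above about 50%, limit read from the data; inactive = inhibition below that limit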
p97 inh conf: human p97 ATPase inhibition, confirmation. shares compounds with p97 inhibitor. recombinant p97 ATPase, Kinase-Glo ATP luminescence. inhibition, % at 8 µM. 44% of 760 active. AID 1517;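 active = percent inhibition of p97 ATPase above a set limit, the primary screen's mean plus 3 SD, cut at about 15% in these data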
Hits are given with their value; n = inactive; x = no result shown; ! = a repeat was not active. A selection: hits, their analogues and other compounds. The true share with any hit is near 2.1%.

SMILES	Runt-CBFb FRET	p97 inhibitor	RanGTP-Impb inh	Tb hexokinase	Runt-SMMHC FRET	Hck-Nef inh	p97 inh conf
COc1ccc(-n2c(NC(=O)c3ccco3)c(C#N)c3nc4ccccc4nc32)cc1	n	32	128	n	n	n	29
CCCN1CCN(C(=O)CS(=O)(=O)Cc2nc(-c3cccc(OC)c3)oc2C)CC1	x	x	n	x	x	x	x
Cc1c(C(=O)c2no[n+]([O-])c2C(=O)c2cnn(C)c2C)cnn1C	n	34	n	n	n	n	36
COc1ccc(C2=NCCn3cccc32)c(OC)c1	n	n	n	n	n	n	x
CC(C)(C)Nc1nc(NC(C)(C)C)nc(-n2ccnc2)n1	n	15	x	n	n	n	n
Cc1[nH]c2ccccc2c1C(=O)COC(=O)CCS(=O)(=O)c1ccccc1Cl	n	27	n	n	n	n	30
COc1cc(NCCCC(C)N)c2ncccc2c1 (stereo unspecified)	x	15	n	n	x	n	n
COc1ccc2nc(NC(=O)c3cc(C)oc3C)sc2c1	n	n	n	n	n	n	x
Cc1cc(C#Cc2c(-c3ccccc3)n(C)c3ccccc23)ccc1F	x	x	n	x	x	x	x
N#CC(NC(=O)OCc1ccccc1)c1ccccc1 (stereo unspecified)	x	x	n	x	x	x	x
CCN1C=C(Cc2ccccc2C)C2=C(C1)C(c1ccccc1C)C(C#N)=C(N)O2 (stereo unspecified)	n	n	n	n	n	n	x
CCC1CCCCN1C(=O)Nc1cc(Cl)ccc1OC (stereo unspecified)	n	n	n	n	n	n	x
Cc1ccc(-c2nnc(NCc3nc4ccccc4[nH]3)c3ccccc23)cc1S(=O)(=O)N1CCOCC1	n	15	n	n	n	n	n
CCOc1ccc(NC(=O)c2ccc(NC(=S)NC3CCCCC3)cc2)cc1	n	15	n	n	n	n	n
O=C(CCCN1C(=O)/C(=C/c2ccco2)SC1=S)Nc1ccccc1C(=O)O	n	22	n	n	n	n	n
C=CCn1c(-c2ccc(Cl)cc2)cnc1SC(C)C(=O)NC(N)=O (stereo unspecified)	n	n	n	n	n	n	x
CCOC(=O)N1CCN(C(=O)c2cccc(S(=O)(=O)Nc3ccc(Br)cc3)c2)CC1	x	x	n	x	x	x	x
COCCOC(=O)C(CC(=O)O)NCc1ccco1 (stereo unspecified)	n	16	n	n	n	n	n
CS(=O)(=O)N(CC(=O)NCCc1ccccc1)c1cccc([N+](=O)[O-])c1	n	18	n	n	n	n	n
COc1ccccc1C1C=C(c2ccc(C)cc2)Nc2nnnn21 (stereo unspecified)	n	n	n	n	n	n	x
COc1ccc(C(=O)N2CCCC(C(=O)N3CCN(c4ccccc4)CC3)C2)cc1 (stereo unspecified)	n	n	n	n	n	n	x
Cn1c(C(=O)NCc2ccccn2)cc2c(=O)n(C)c3ccccc3c21	n	25	n	n	n	n	n
COc1ccc2ccc3c(c2c1)N=C[C@]1(O3)N(C)c2ccccc2C1(C)C	n	24	n	n	n	n	n
CCc1ccc(C2=Nn3c(nnc3-c3cccs3)SC2)cc1	n	19	n	n	n	n	n
O=c1ccc2cc3ccoc3cc2o1	x	x	n	x	x	x	x
SMILES	Runt-CBFb FRET	p97 inhibitor	RanGTP-Impb inh	Tb hexokinase	Runt-SMMHC FRET	Hck-Nef inh	p97 inh conf
OC(COc1ccc2ccccc2c1)CN1CCN(c2ccc(F)cc2)CC1 (stereo unspecified)	n	n	n	n	n	n	x
O=C(Nc1ccccc1OC(F)F)c1ccccc1	n	16	n	n	n	n	n
COc1ccc(C2=NN(c3ccccc3)C(=O)/C2=C\c2ccc(O)c(OC)c2)cc1	n	35	n	n	n	n	n
O=C(O)c1cc(-c2ccco2)nc2cc3ccccc3cc12	n	30	n	n	n	n	23
N#Cc1c2c(c(Nc3ccc(O)cc3)n3c1nc1ccccc13)CCC2	n	n	n	n	n	n	x
O=c1cc(CCl)[nH]c2nc3ccccc3n12	n	38	n	n	n	n	38
COc1ccc(COCCN2CCN(S(=O)(=O)c3ccc(C)cc3)CCC2=O)cc1	n	n	n	n	n	n	x
COc1ccc(/C=C2/C(=O)N(c3ccccc3)N=C2C)cc1	x	x	n	x	x	x	x
CCOc1ccc(-n2c(SC(C)C)nc3c(c2=O)SCC3)cc1	n	n	n	n	n	n	x
